Laboratory results from publication PMC5116011 (The Journal of antibiotics, 2016).
Converted amounts (≈) assume the structure as drawn. Like-named read-outs stand apart in the source and are kept apart here.

Columns and labels:
E. faecalis ATCC33186 = assay: MIC, microbroth dilution in Mueller-Hinton broth; assay type: cell-based; details: Enterococcus faecalis, ATCC33186, read-out: MIC EF
In short: (§1)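 CLSI broth microdilution in cation-adjusted Mueller-Hinton broth. Inocula were grown from MH agar colonies in MH broth, with a final inoculum of 10^5 CFU/ml. Test compound final range was 200–0.2 µg/ml, incubated 37°C for 18–20 h. MIC was the lowest concentration preventing visible growth. Runs were at least duplicate, and the mean MIC was reported.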

E. coli BW25113 = assay: MIC, microbroth dilution in Mueller-Hinton broth; assay type: cell-based, Escherichia coli; details: for MIC EC MH+BP/CCCP / MIC EC +: E. coli BW25113; for MIC EC MH+BP/CCCP: MH broth with 30 µg/ml 2,2′-bipyridyl and 50 µg/ml CCCP; for MIC EC +: with clavulanic acid (6µg/ml); for MIC: Escherichia coli, BW25113, read-out: MIC EC, E. coli BW25113, Mueller-Hinton broth (Table 2)
B. subtilis ATCC23857 = assay: MIC, microbroth dilution in Mueller-Hinton broth; assay type: cell-based; details: Bacillus subtilis, ATCC23857, read-out: MIC BS
In short: as §1

[1] = test system: E. coli BW25113 ΔtolC derivative JW5503-1; assay: MIC, microbroth dilution in Mueller-Hinton broth; assay type: cell-based, Escherichia coli; details: for MIC: Escherichia coli
P. mirabilis ATCC 25933 = assay: MIC, microbroth dilution in Mueller-Hinton broth; assay type: cell-based; details: Proteus mirabilis, ATCC25933, read-out: MIC PM
P. vulgaris ATCC 33420 = assay: MIC, microbroth dilution in Mueller-Hinton broth; assay type: cell-based; details: Proteus vulgaris, ATCC33420, read-out: MIC PV
B. anthracis sterne = assay: microbe, parasite or virus in culture; assay type: cell-based; details: Bacillus anthracis, read-out: MIC BA
S. aureus NRS 70 (MRSA) = assay: MIC, microbroth dilution in Mueller-Hinton broth; assay type: cell-based; details: Staphylococcus aureus, MRSA|NRS70, read-out: MIC MRSA
In short: as §1

S. pyogenes ATCC700294 = assay: MIC, microbroth dilution in Mueller-Hinton broth; assay type: cell-based; details: Streptococcus pyogenes, ATCC700294, read-out: MIC SPy
In short: as §1

[2] = test system: E. coli BW25113 ΔampC derivative JW4111-2; assay type: cell-based, Escherichia coli; details: for MIC: Escherichia coli, BW25113, read-out: MIC ECΔampC −
S. pneumoniae R6 = assay: MIC, microbroth dilution in Mueller-Hinton broth; assay type: cell-based; details: Streptococcus pneumoniae, R6, read-out: MIC SP
In short: as §1

P. aeruginosa PA01 = assay: MIC, microbroth dilution in Mueller-Hinton broth; assay type: cell-based, Pseudomonas aeruginosa; details: for MIC PA MH+BP/CCCP / MIC PA +: P. aeruginosa PA01; for MIC PA MH+BP/CCCP: MH broth with 30 µg/ml 2,2′-bipyridyl and 50 µg/ml CCCP; for MIC PA +: with clavulanic acid (6µg/ml); for MIC: Pseudomonas aeruginosa
[3] = test system: S. aureus -ATCC29213 (MSSA); assay: MIC, microbroth dilution in Mueller-Hinton broth; assay type: cell-based; details: Staphylococcus aureus, read-out: MIC MSSA
In short: as §1

[4] = test system: E. coli ATCC 35218 (Low-level TEM-1); assay: MIC with and without clavulanic acid; assay type: cell-based
In short: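 Mueller-Hinton broth microdilution per CLSI, run in parallel without and with the β-lactamase inhibitor clavulanic acid (6 µg/ml). MH-broth-grown inoculum was at 10^5 CFU/ml final, with test compound at 200–0.2 µg/ml final. Incubation was 37°C, 18–20 h, and the visible-growth endpoint was read. At least duplicate determinations; the mean MIC was reported.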

[5] = BW25113, read-out: MIC ECΔtolC MH
[6] = BW25113, read-out: MIC ECΔtolC MH+BP

SMILES | MIC (E. faecalis ATCC33186) | MIC EC MH+BP/CCCP (E. coli BW25113) | MIC EC + (E. coli BW25113) | MIC (E. coli BW25113) | MIC (B. subtilis ATCC23857) | MIC ([1]; BW25113, read-out: MIC ECΔtolC) | MIC [1, 5] | MIC [1, 6] | MIC ECΔtolC MH+BP/CCCP [1] | MIC ECΔtolC MH+CCCP [1] | MIC (P. mirabilis ATCC 25933) | MIC (P. vulgaris ATCC 33420) | MIC (B. anthracis sterne) | MIC (S. aureus NRS 70 (MRSA)) | MIC (S. pyogenes ATCC700294) | MIC ECΔampC + [2] | MIC (S. pneumoniae R6) | MIC PA MH+BP/CCCP (P. aeruginosa PA01) | MIC PA + (P. aeruginosa PA01) | MIC (P. aeruginosa PA01; PA01, read-out: MIC PA) | other results
CC1(C)SC2C(NC(=O)C(NC(=O)C3=C(O)C4CCCN4C3=O)c3ccccc3)C(=O)N2C1C(=O)O (stereo not shown) [Compound 2780] | 25 µg/mL (≈ 48.6 µM) | 25 µg/mL (≈ 48.6 µM) | 50 µg/mL | 200 µg/mL (≈ 389 µM) | 0.78 µg/mL (≈ 1.52 µM) | 6.25 µg/mL (≈ 12.1 µM) | 6.25 µg/mL (≈ 12.1 µM) | 6.25 µg/mL (≈ 12.1 µM) | 3.13 µg/mL (≈ 6.08 µM) | 3.13 µg/mL (≈ 6.08 µM) | 1.56 µg/mL (≈ 3.03 µM) | 12.5 µg/mL (≈ 24.3 µM) | 1.56 µg/mL (≈ 3.03 µM) | 50 µg/mL (≈ 97.2 µM) | 0.78 µg/mL (≈ 1.52 µM) | 3.13 µg/mL | 0.39 µg/mL (≈ 0.758 µM) | 6.25 µg/mL (≈ 12.1 µM) | 12.5 µg/mL | 25 µg/mL (≈ 48.6 µM) | MIC [2]: 12.5 µg/mL (≈ 24.3 µM); MIC (P. aeruginosa PA01; PA01, read-out: MIC PA MH): 25 µg/mL (≈ 48.6 µM); MIC (P. aeruginosa PA01; PA01, read-out: MIC PA MH+BP): 25 µg/mL (≈ 48.6 µM); MIC (P. aeruginosa PA01; PA01, read-out: MIC PA MH+CCCP): 6.25 µg/mL (≈ 12.1 µM); MIC (P. aeruginosa PA01; PA01, read-out: MIC PA −): 25 µg/mL (≈ 48.6 µM); MIC [3]: 0.39 µg/mL (≈ 0.758 µM)
CC1(C)SC2C(NC(=O)C(NC(=O)C3=C(O)C(Cc4ccccc4)NC3=O)c3ccccc3)C(=O)N2C1C(=O)O (stereo not shown) [Compound 2781] | 25 µg/mL (≈ 44.3 µM) | 3.13 µg/mL (≈ 5.54 µM) | 6.25 µg/mL | 100 µg/mL (≈ 177 µM) | 0.78 µg/mL (≈ 1.38 µM) | 3.13 µg/mL (≈ 5.54 µM) | 3.13 µg/mL (≈ 5.54 µM) | 3.13 µg/mL (≈ 5.54 µM) | 1.56 µg/mL (≈ 2.76 µM) | 1.56 µg/mL (≈ 2.76 µM) | 3.13 µg/mL (≈ 5.54 µM) | 6.25 µg/mL (≈ 11.1 µM) | 3.13 µg/mL (≈ 5.54 µM) | 25 µg/mL (≈ 44.3 µM) | 0.39 µg/mL (≈ 0.691 µM) | 3.13 µg/mL | < 0.2 µg/mL | 1.56 µg/mL (≈ 2.76 µM) | 3.13 µg/mL | 12.5 µg/mL (≈ 22.1 µM) | MIC ([4]; Escherichia coli, ATCC35218, read-out: MIC ATCC 35218 (Low-level TEM-1) - CLV): > 200 µg/mL; MIC ATCC 35218 (Low-level TEM-1) + CLV ([4]; with clavulanic acid (6 µg/ml)): 25 µg/mL; MIC [2]: 6.25 µg/mL (≈ 11.1 µM); MIC (P. aeruginosa PA01; PA01, read-out: MIC PA MH): 12.5 µg/mL (≈ 22.1 µM); MIC (P. aeruginosa PA01; PA01, read-out: MIC PA MH+BP): 6.25 µg/mL (≈ 11.1 µM); MIC (P. aeruginosa PA01; PA01, read-out: MIC PA MH+CCCP): 3.13 µg/mL (≈ 5.54 µM); MIC (P. aeruginosa PA01; PA01, read-out: MIC PA −): 12.5 µg/mL (≈ 22.1 µM); MIC [3]: < 0.2 µg/mL
CC1(C)SC2C(NC(=O)C(NC(=O)C3=C(O)C4(CC4)NC3=O)c3ccccc3)C(=O)N2C1C(=O)O (stereo not shown) [Compound 2833] | 12.5 µg/mL (≈ 25 µM) | 6.25 µg/mL (≈ 12.5 µM) | 12.5 µg/mL | 100 µg/mL (≈ 200 µM) | 0.39 µg/mL (≈ 0.779 µM) | 3.13 µg/mL (≈ 6.25 µM) | 3.13 µg/mL (≈ 6.25 µM) | 1.56 µg/mL (≈ 3.12 µM) | 0.78 µg/mL (≈ 1.56 µM) | 1.56 µg/mL (≈ 3.12 µM) | 6.25 µg/mL (≈ 12.5 µM) | 100 µg/mL (≈ 200 µM) | 1.56 µg/mL (≈ 3.12 µM) | 25 µg/mL (≈ 49.9 µM) | 0.78 µg/mL (≈ 1.56 µM) | 6.25 µg/mL | < 0.2 µg/mL | 12.5 µg/mL (≈ 25 µM) | 6.25 µg/mL | 25 µg/mL (≈ 49.9 µM) | MIC [2]: 12.5 µg/mL (≈ 25 µM); MIC (P. aeruginosa PA01; PA01, read-out: MIC PA MH): 25 µg/mL (≈ 49.9 µM); MIC (P. aeruginosa PA01; PA01, read-out: MIC PA MH+BP): 25 µg/mL (≈ 49.9 µM); MIC (P. aeruginosa PA01; PA01, read-out: MIC PA MH+CCCP): 12.5 µg/mL (≈ 25 µM); MIC [3]: < 0.2 µg/mL
CC1(C)SC2C(NC(=O)C(NC(=O)C3=C(O)C(Cc4ccc([N+](=O)[O-])cc4)NC3=O)c3ccccc3)C(=O)N2C1C(=O)O (stereo not shown) [Compound 2835] | 25 µg/mL (≈ 41 µM) | 12.5 µg/mL (≈ 20.5 µM) | 6.25 µg/mL | 100 µg/mL (≈ 164 µM) | < 0.2 µg/mL | 3.13 µg/mL (≈ 5.13 µM) | 3.13 µg/mL (≈ 5.13 µM) | 1.56 µg/mL (≈ 2.56 µM) | 0.78 µg/mL (≈ 1.28 µM) | 1.56 µg/mL (≈ 2.56 µM) | 25 µg/mL (≈ 41 µM) | 25 µg/mL (≈ 41 µM) | 3.13 µg/mL (≈ 5.13 µM) | 25 µg/mL (≈ 41 µM) | 0.78 µg/mL (≈ 1.28 µM) | 12.5 µg/mL | < 0.2 µg/mL | 12.5 µg/mL (≈ 20.5 µM) | 6.25 µg/mL | 25 µg/mL (≈ 41 µM) | MIC (P. aeruginosa PA01; PA01, read-out: MIC PA MH): 25 µg/mL (≈ 41 µM); MIC (P. aeruginosa PA01; PA01, read-out: MIC PA MH+BP): 25 µg/mL (≈ 41 µM); MIC (P. aeruginosa PA01; PA01, read-out: MIC PA MH+CCCP): 12.5 µg/mL (≈ 20.5 µM); MIC [3]: < 0.2 µg/mL
